In brackets after ≈: the same amount, converted by molar mass.
Tests used:
Type in all cases: functional
Escherichia coli [1] = experiment: Bacteriostatic activity against Escherichia coli K-12 DM4100
Procedure, shortened: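 MIC by broth dilution: E. coli K-12 DM4100 at 10^4 to 10^5 cells/ml in LB liquid medium with serial 2-fold dilutions of quinolone, incubated at 37°C. Drug stock dilutions made in sterile distilled water.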

Escherichia coli [2] = experiment: Ratio of LD99 for Escherichia coli K-12 DM4100 to MIC for Escherichia coli K-12 DM4100
Procedure, shortened: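 MIC: 10^4 to 10^5 cells/ml incubated at 37°C in LB broth with serial 2-fold quinolone dilutions. Lethality: midlog cultures grown aerobically at 37°C and exposed to quinolone for 2 h, then plated on drug-free agar overnight for CFU. Survival is expressed as percent of CFU at drug addition.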

Escherichia coli [3] = experiment: Bactericidal activity against Escherichia coli K-12 DM4100 after 2 hrs in presence of protein synthesis inhibitor chloramphenicol treated 10 mins before compound challenge
Procedure, shortened: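 Midlog E. coli grown aerobically at 37°C in LB. Chloramphenicol added to 20 μg/ml 10 min before quinolone, then 2 h further incubation. Cells diluted in growth medium and plated on drug-free agar, then incubated overnight at 37°C for CFU counts. Percent survival is relative to CFU at quinolone addition.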

| Structure (SMILES) | MIC (Escherichia coli [1]) | Ratio (Escherichia coli [2]) | LD99 (Escherichia coli [3]) |
| --- | --- | --- | --- |
| CCC1CN(c2c(F)cc3c(=O)c(C(=O)O)cn(C4CC4)c3c2OC)CCN1 (stereo not given) | 0.16 µg/mL (≈ 0.411 µM) | 5 | 0.8 µg/mL |
| COc1c(N2CCNCC2)c(F)cc2c(=O)c(C(=O)O)cn(C3CC3)c12 | 0.031 µg/mL (≈ 0.0858 µM) | 1.3 | 0.04 µg/mL |
| CCN1CCN(c2c(F)cc3c(=O)c(C(=O)O)cn4c3c2OC[C@@H]4C)CC1 | 0.75 µg/mL (≈ 2 µM) | 2 | 1.5 µg/mL |
| CCC1CN(c2c(F)cc3c(=O)c(C(=O)O)cn4c3c2OC[C@@H]4C)CCN1 (stereo not given in full) | 0.25 µg/mL (≈ 0.666 µM) | 2 | 0.5 µg/mL |
| CC1CN(c2c(F)cc3c(=O)c(C(=O)O)cn4c3c2OC[C@@H]4C)CCN1 (stereo not given in full) | 0.31 µg/mL (≈ 0.858 µM) | 2.4 | 0.74 µg/mL |
| CCN1CCN(c2c(F)cc3c(=O)c(C(=O)O)cn(C4CC4)c3c2OC)CC1 | 0.1 µg/mL (≈ 0.257 µM) | 1.4 | 0.14 µg/mL |
| COc1c(N2CCN(C)CC2)c(F)cc2c(=O)c(C(=O)O)cn(C3CC3)c12 | 0.062 µg/mL (≈ 0.165 µM) | 3.2 | 0.2 µg/mL |
| C[C@H]1COc2c(N3C[C@@H]4CCCN[C@@H]4C3)c(F)cc3c(=O)c(C(=O)O)cn1c23 | 0.125 µg/mL (≈ 0.323 µM) | 2 | 0.25 µg/mL |
| COc1c(N2CCNC(C)C2)c(F)cc2c(=O)c(C(=O)O)cn(C3CC3)c12 (stereo not given) [GATIFLOXACIN] | 0.04 µg/mL (≈ 0.107 µM) | 5 | 0.2 µg/mL |
| C[C@H]1COc2c(N3CCN(C)CC3)c(F)cc3c(=O)c(C(=O)O)cn1c23.C[C@H]1COc2c(N3CCN(C)CC3)c(F)cc3c(=O)c(C(=O)O)cn1c23.O [LEVOFLOXACIN] | 0.2 µg/mL | 4 | 0.8 µg/mL |
| CN1CCN(c2c(F)cc3c(=O)c(C(=O)O)cn4c3c2OCN4C)CC1 [MARBOFLOXACIN] | 0.02 µg/mL (≈ 0.0552 µM) | 3 | 0.06 µg/mL |
| COc1c(N2C[C@@H]3CCCN[C@@H]3C2)c(F)cc2c(=O)c(C(=O)O)cn(C3CC3)c12 [MOXIFLOXACIN] | 0.125 µg/mL (≈ 0.311 µM) | 4 | 0.5 µg/mL |
| C[C@H]1COc2c(N3CCNCC3)c(F)cc3c(=O)c(C(=O)O)cn1c23 [N-DESMETHYL LEVOFLOXACIN] | 1 µg/mL (≈ 2.88 µM) | 1.2 | 1.2 µg/mL |
| C[C@H]1COc2c(C3(N)CC3)c(F)cc3c(=O)c(C(=O)O)cn1c23 [PAZUFLOXACIN] | 0.02 µg/mL (≈ 0.0628 µM) | 4 | 0.08 µg/mL |
| CN1CCN(c2c(F)cc3c(=O)c(C(=O)O)cn4c3c2SCC4)CC1 [RUFLOXACIN] | 1 µg/mL (≈ 2.75 µM) | 7 | 7 µg/mL |
